Measurements as given in ChEMBL document CHEMBL4145560, “Conformationally Constrained Cinnolinone Nucleoside Analogues as Siderophore Biosynthesis Inhibitors for Tuberculosis” (ACS Med Chem Lett, 2018).
Calls of active or inactive are those of the source. The calls are words filed in the database; no cut-off is given here.

What was measured:
[1] = molecular target: T1, Salicyl-AMP ligase / salicyl-S-ArCP synthetase (Mycobacterium tuberculosis, UniProt P71716); experiment: Inhibition of Mycobacterium tuberculosis recombinant salicylate ligase MbtA expressed in Escherichia coli using salicylic acid as substrate after 20 mins by [32P]PPi-ATP exchange based scintillation counting analysis; details: read-out: Ki(app)
T1 sequence (P71716 whole entry): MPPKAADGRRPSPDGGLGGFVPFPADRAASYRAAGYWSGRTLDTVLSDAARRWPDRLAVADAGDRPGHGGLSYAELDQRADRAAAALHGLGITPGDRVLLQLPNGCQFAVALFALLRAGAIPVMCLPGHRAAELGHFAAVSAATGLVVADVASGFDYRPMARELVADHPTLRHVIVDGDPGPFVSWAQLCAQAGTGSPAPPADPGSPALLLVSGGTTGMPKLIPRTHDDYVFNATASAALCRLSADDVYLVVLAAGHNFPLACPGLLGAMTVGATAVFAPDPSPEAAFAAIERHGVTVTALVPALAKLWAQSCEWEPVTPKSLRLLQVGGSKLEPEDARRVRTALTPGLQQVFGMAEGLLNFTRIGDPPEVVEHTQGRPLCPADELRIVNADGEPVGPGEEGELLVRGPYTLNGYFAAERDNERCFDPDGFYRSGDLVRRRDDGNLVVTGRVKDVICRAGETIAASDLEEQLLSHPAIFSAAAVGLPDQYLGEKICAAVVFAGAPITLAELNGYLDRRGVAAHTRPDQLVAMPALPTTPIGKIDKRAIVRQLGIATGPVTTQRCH
Summary of the method: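 Recombinant MbtA (7 nM) in a [32P]PPi-ATP exchange assay under initial-velocity conditions at pH 8.0. Substrates were 10 mM ATP, 250 μM salicylic acid and 1 mM PPi. Concentration–response data were fitted to the Morrison tight-binding equation to give apparent Ki.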

[2] = test system: Mycobacterium tuberculosis; experiment: Antimycobacterial activity against Mycobacterium tuberculosis H37Rv in glycerol alanine salts medium without ferric ammonium citrate at pH 6.6 after 10 to 14 days by broth microdilution method; format: functional
Summary of the method: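 M. tuberculosis H37Rv grown in glycerol-alanine-salts medium at pH 6.6, with no ferric ammonium citrate or other added iron. MIC taken as the concentration inhibiting 99% of growth.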

[3] = Cytotoxicity against human HepG2 cells assessed as reduction in cell viability; format: cell-based
Summary of the method: (§1)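 Viability of mammalian Vero and HepG2 cell lines tested up to a highest concentration of 200 μM.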

[4] = Cytotoxicity against African green monkey Vero cells assessed as reduction in cell viability; format: cell-based; details: chlorocebus sabaeus; summary of the method: as §1
[5] = test system: Mycobacterium tuberculosis; experiment: Antimycobacterial activity against Mycobacterium tuberculosis H37Rv in glycerol alanine salts medium without ferric ammonium citrate at pH 6.6 after 10 to 14 days in presence of 0.2 to 3.1 uM salicylate by broth microdilution method; format: functional, organism-based
Summary of the method: (§2)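 MIC against M. tuberculosis in iron-deficient GAST medium supplemented with salicylate at 0, 0.2, 0.78, 3.1 or 12.5 μM. Salicylate was added to the growth medium to test antagonism of whole-cell activity.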

[6] = test system: Mycobacterium tuberculosis; experiment: Antimycobacterial activity against Mycobacterium tuberculosis H37Rv in glycerol alanine salts medium without ferric ammonium citrate at pH 6.6 after 10 to 14 days in presence of 12.5 uM salicylate by broth microdilution method; format: functional; summary of the method: as §2
[7] = test system: Mycobacterium tuberculosis; experiment: Antimycobacterial activity against wild type Mycobacterium tuberculosis in iron-free GAST medium at 0.04 to 10 uM after 8 days by two fold serial dilution method; format: functional, organism-based
[8] = AUC (0 to 8 hrs) in Sprague-Dawley rat at 25 mg/kg, po administered as single dose via gavage by LC-MS/MS method; format: ADME, organism-based; design: time < 8 hr, dose 25 mg/kg, route oral; details: in vivo
Summary of the method: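 Female Sprague–Dawley rats (n = 3), single oral dose 25 mg/kg. Plasma levels at time points measured by LC–MS/MS. AUC over 0–8 h, reported as mean ± SD.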

[9] = AUC (0 to 8 hrs) in Sprague-Dawley rat at 2.5 mg/kg, iv administered as single dose via bolus injection by LC-MS/MS method; format: ADME, organism-based; design: time < 8 hr, dose 2.5 mg/kg, route intravenous; details: in vivo
Summary of the method: (§3)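 Female Sprague–Dawley rats (n = 3), single i.v. dose 2.5 mg/kg. Plasma concentrations at several time points by LC–MS/MS. AUC taken over 0–8 h. Clearance, volume of distribution and half-life derived from the i.v. curve, with elimination monoexponential. Reported as mean ± SD.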

[10] = Volume of distribution at steady state in Sprague-Dawley rat at 2.5 mg/kg, iv administered as single dose via bolus injection by LC-MS/MS method; format: ADME, organism-based; details: in vivo, read-out: Vdss; summary of the method: as §3
[11] = Clearance in Sprague-Dawley rat at 2.5 mg/kg, iv administered as single dose via bolus injection by LC-MS/MS method; format: ADME, organism-based; details: in vivo; summary of the method: as §3
[12] = Elimination half life in Sprague-Dawley rat at 2.5 mg/kg, iv administered as single dose via bolus injection by LC-MS/MS method; format: ADME, organism-based; details: in vivo, read-out: beta t1/2; summary of the method: as §3
[13] = Oral bioavailability in Sprague-Dawley rat at 25 mg/kg administered as single dose via gavage by LC-MS/MS method; format: ADME, organism-based; details: in vivo
Summary of the method: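 Oral bioavailability (F) in female Sprague–Dawley rats (n = 3), calculated by comparing AUC0–8h after a single 25 mg/kg p.o. dose with AUC0–8h after a 2.5 mg/kg i.v. dose. Plasma levels measured by LC–MS/MS.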

[14] = molecular target: T2, Salicyl-AMP ligase / salicyl-S-ArCP synthetase (Mycobacterium tuberculosis) (UniProt P71716); experiment: Inhibition of salicylate ligase MbtA in Mycobacterium tuberculosis H37Rv in iron-free GAST medium assessed as reduction in cell-wall associated lipophilic mycobactin-T production at pH 7.4 at 5 times MIC after 27 hrs by LC-MS/MS method relative to control
T2 sequence (whole entry): T1 sequence (P71716 whole entry)
Summary of the method: (§4)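 M. tuberculosis grown in iron-deficient GAST medium from an initial OD650 of 0.2, with or without inhibitor at 5 × MIC, for 27 and 70 h. Mycobactin-T (cell-wall associated) and carboxymycobactin (secreted plus cell-wall associated) quantified by LC–MS/MS in MRM mode against synthetic standards. Values normalized to cell density.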

[15] = molecular target: T2, Salicyl-AMP ligase / salicyl-S-ArCP synthetase (Mycobacterium tuberculosis); experiment: Inhibition of salicylate ligase MbtA in Mycobacterium tuberculosis H37Rv in iron-free GAST medium assessed as reduction in cell-wall associated lipophilic mycobactin-T production at pH 7.4 at 5 times MIC after 70 hrs by LC-MS/MS method relative to control; summary of the method: as §4
[16] = molecular target: T2, Salicyl-AMP ligase / salicyl-S-ArCP synthetase (Mycobacterium tuberculosis); experiment: Inhibition of salicylate ligase MbtA in Mycobacterium tuberculosis H37Rv in iron-free GAST medium assessed as reduction in water-soluble carboxymycobactin production at pH 7.4 at 5 times MIC after 27 to 70 hrs by LC-MS/MS method relative to control; summary of the method: as §4

Compound | Ki [1] [µM] | MIC99 [2] [µM] | CC50 [3] [µM] | CC50 [4] [µM] | Activity [5] | MIC [6] [µM] | Activity [7] | AUC(0-t) at 8 h [8] [ng·h/mL] | AUC(0-t) at 8 h [9] [ng·h/mL] | Vd [10] [L/kg] | clearance [11] [mL/min/kg] | half-life [12] [min] | bioavailability [13] [%] | fold change (FC) [14] | fold change (FC) [15] | fold change (FC) [16]
Nc1ncnc2c1ncn2[C@@H]1O[C@H](CNS(=O)(=O)c2noc3ccccc3c2=O)[C@@H](O)[C@H]1O | > 50 | > 50 | > 200 | > 200 | – | – | – | – | – | – | – | – | – | – | – | –
Nc1ncnc2c1ncn2[C@@H]1O[C@H](CNS(=O)(=O)c2n[nH]c3cc(F)c(F)cc3c2=O)[C@@H](O)[C@H]1O | 0.014 | 3.1 | > 200 | > 200 | inactive | ≥ 50 | – | – | – | – | – | – | – | – | – | –
Nc1ncnc2c1ncn2[C@@H]1O[C@H](CNS(=O)(=O)c2n[nH]c3ccc(F)cc3c2=O)[C@@H](O)[C@H]1O | 0.0209 | 4.7 | > 200 | > 200 | inactive | ≥ 50 | – | – | – | – | – | – | – | – | – | –
Nc1ncnc2c1ncn2[C@@H]1O[C@H](CNS(=O)(=O)c2c[nH]c3ccccc3c2=O)[C@@H](O)[C@H]1O | 0.12 | > 50 | > 200 | > 200 | – | – | – | – | – | – | – | – | – | – | – | –
Nc1ncnc2c1ncn2[C@@H]1O[C@H](COS(=O)(=O)NC(=O)c2ccccc2O)[C@@H](O)[C@H]1O | – | – | – | – | – | ≥ 50 | Active | 1100 | 8650 | 0.079 | 4.9 | 11 | < 1 | – | – | –
Nc1ncnc2c1ncn2[C@@H]1O[C@H](CNS(=O)(=O)c2n[nH]c3ccccc3c2=O)[C@@H](O)[C@H]1O | 0.0144 | 4.7 | > 200 | > 200 | inactive | ≥ 50 | – | – | – | – | – | – | – | – | – | –
CCN(CC)CC.Nc1ncnc2c1ncn2[C@@H]1O[C@H](CNS(=O)(=O)c2n[nH]c3cc(F)ccc3c2=O)[C@@H](O)[C@H]1O | 0.0116 | 2.3 | > 200 | > 200 | inactive | ≥ 50 | – | 967 | 4630 | 0.57 | 8.9 | 40 | 2.1 | > 2 | 5 | 1.5
